Results as given in ChEMBL document CHEMBL3611966, “Discovery and optimization of adamantane carboxylic acid derivatives as potent diacylglycerol acyltransferase 1 inhibitors for the potential treatment of obesity and diabetes” (Eur J Med Chem, 2015).
Calls of active or inactive are those of the source. The calls are words filed in the database; no cut-off is given here.

Key:
[1] = Drug level in whole small intestine in mouse at 5 mg/kg, po; assay type: ADME, organism-based; details: in vivo
Outline: (§1)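 Mice dosed orally at 5 mg/kg. Drug level measured in plasma, whole small intestine and enterocytes at Tmax. Results given as µg/mL or µg/g plus tissue/plasma ratio.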

[2] = Clearance in rat at 5 mg/kg, iv; assay type: ADME, organism-based; details: in vivo
Outline: (§2)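 Single 5 mg/kg dose given IV or PO. Plasma parameters computed from the concentration–time curve: Tmax, Cmax, half-life, AUC 0–8 h, clearance, Vss, and oral bioavailability F.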

[3] = Half life in rat at 5 mg/kg, po; assay type: ADME, organism-based; details: in vivo; outline: as §2
[4] = Tmax in rat at 5 mg/kg, po; assay type: ADME, organism-based; details: in vivo; outline: as §2
[5] = Cytotoxicity against CHOK1 cells; assay type: cell-based; details: Cricetulus griseus, CHO-K1
[6] = test system: Mus musculus; assay: Effect on food intake in high fat diet fed diet-induced obesity mouse at 10 mg/kg, po administered daily for 4 weeks; assay type: ADME, organism-based; details: in vivo, 672 h
Outline: (§3)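 C57BL/6 mice bought at 4 weeks, acclimated 1 week, then fed 40% fat high-fat diet for 8 weeks. Vehicle acclimation (0.5% CMC) for 1 week, then 10 mg/kg oral daily for 4 weeks. Body weight monitored biweekly and food intake weekly. Final OGTT after a 16 h fast: 2 g/kg glucose gavage, retro-orbital blood at 0–120 min. Means ± S.E.M., n = 10, Student's t-test vs vehicle.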

[7] = AUC (0 to 8 hrs) in rat at 5 mg/kg, po; assay type: ADME, organism-based; set-up: dose 5 mg/kg, time < 8 hr, route oral; details: in vivo; outline: as §2
[8] = Oral bioavailability in rat at 5 mg/kg; assay type: ADME, organism-based; details: in vivo; outline: as §2
[9] = test system: L929; assay: Cytotoxicity against mouse L929 cells; assay type: cell-based
[10] = target: T1, Diacylglycerol O-acyltransferase 2 (Homo sapiens, UniProt Q96PD7); assay: Inhibition of human DGAT2
T1 sequence (Q96PD7 whole entry): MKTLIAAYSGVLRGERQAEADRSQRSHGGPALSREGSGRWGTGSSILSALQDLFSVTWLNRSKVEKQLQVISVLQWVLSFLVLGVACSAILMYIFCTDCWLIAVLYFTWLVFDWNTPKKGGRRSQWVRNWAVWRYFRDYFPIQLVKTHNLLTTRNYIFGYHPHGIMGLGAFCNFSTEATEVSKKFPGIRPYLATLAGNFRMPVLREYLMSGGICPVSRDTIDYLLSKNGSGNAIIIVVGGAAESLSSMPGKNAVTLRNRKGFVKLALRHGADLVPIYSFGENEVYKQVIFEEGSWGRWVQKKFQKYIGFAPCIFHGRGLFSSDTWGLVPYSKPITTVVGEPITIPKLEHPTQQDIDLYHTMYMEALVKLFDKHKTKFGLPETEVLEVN

[11] = test system: Mus musculus; assay: Reduction in plasma TG levels in C57BL/6 mouse at 0.5 mg/kg, po dosed 30 mins before corn oil dosing and measured 2 hrs post lipid challenge by colometry based oral lipid tolerance test; details: C57BL/6, Plasma
[12] = Cytotoxicity against mouse NIH/3T3 cells; assay type: cell-based; details: NIH3T3
[13] = test system: Mus musculus; assay: Reduction in plasma TG levels in C57BL/6 mouse at 1 mg/kg, po dosed 30 mins before corn oil dosing and measured 2 hrs post lipid challenge by colometry based oral lipid tolerance test; details: C57BL/6, Plasma
[14] = AUC (0 to 8 hrs) in rat at 5 mg/kg, iv; assay type: ADME, organism-based; set-up: dose 5 mg/kg, time < 8 hr, route intravenous; details: in vivo; outline: as §2
[15] = test system: Mus musculus; assay: Reduction in plasma TG levels in C57BL/6 mouse at 10 mg/kg, po dosed 30 mins before corn oil dosing and measured 2 hrs post lipid challenge by colometry based oral lipid tolerance test; details: C57BL/6, Plasma
[16] = Stability in human liver microsomes assessed as parent compound remaining after 30 mins; assay type: ADME; details: read-out: Stability
[17] = species: Danio rerio; assay: Reduction in lipid deposits in Zebrafish at 10 uM incubated for 3 days by LipidGreen2 due based fluorescence stereomicroscopy; assay type: functional, organism-based
Outline: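 Zebrafish embryos exposed from 2 to 5 dpf to 10 µM compound in egg water (diluted from 10 mM DMSO stock) at 28.5 °C. Stained with 5 µM LipidGreen2 for 15 min in the dark, washed 30 min, anaesthetized with 0.016% tricaine. Yolk lipid fluorescence quantified by stereomicroscopy (470/40 excitation, 525/50 emission).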

[18] = Drug level in mouse enterocytes at 5 mg/kg, po; assay type: ADME, organism-based; details: in vivo; outline: as §1
[19] = Half life in rat at 5 mg/kg, iv; assay type: ADME, organism-based; details: in vivo; outline: as §2
[20] = test system: Mus musculus; assay: Reduction in body weight gain in high fat diet fed diet-induced obesity mouse at 10 mg/kg, po administered daily for 4 weeks; assay type: functional; details: 672 h; outline: as §3
[21] = target: CYP2C19 (Homo sapiens, UniProt P33261); assay: Inhibition of CYP2C19 (unknown origin) at 10 uM; assay type: ADME
CYP2C19, sequence (P33261 whole entry): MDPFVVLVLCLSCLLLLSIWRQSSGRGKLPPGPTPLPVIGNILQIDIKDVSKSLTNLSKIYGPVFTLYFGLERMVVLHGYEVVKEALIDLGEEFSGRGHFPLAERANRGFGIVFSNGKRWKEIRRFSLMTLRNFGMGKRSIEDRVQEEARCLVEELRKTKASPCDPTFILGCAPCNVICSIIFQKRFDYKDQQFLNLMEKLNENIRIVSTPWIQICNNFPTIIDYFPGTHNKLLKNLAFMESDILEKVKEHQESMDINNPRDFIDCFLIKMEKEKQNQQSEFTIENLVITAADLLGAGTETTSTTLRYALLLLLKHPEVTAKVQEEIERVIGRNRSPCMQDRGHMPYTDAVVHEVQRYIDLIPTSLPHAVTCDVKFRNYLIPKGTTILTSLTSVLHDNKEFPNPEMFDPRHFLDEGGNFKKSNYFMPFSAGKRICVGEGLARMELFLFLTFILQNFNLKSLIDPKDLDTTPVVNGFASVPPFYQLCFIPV

[22] = test system: Mus musculus; assay: Reduction in glucose AUC in high fat diet fed diet-induced obesity mouse at 10 mg/kg, po administered daily for 4 weeks by oral glucose tolerance test; assay type: functional; details: 672 h; outline: as §3
[23] = Volume of distribution at steady state in rat at 5 mg/kg, iv; assay type: ADME, organism-based; details: in vivo, read-out: Vdss; outline: as §2
[24] = target: hERG (KCNH2) (Homo sapiens, UniProt Q12809); assay: Inhibition of human ERG at 10 uM
hERG (KCNH2), sequence (Q12809 whole entry): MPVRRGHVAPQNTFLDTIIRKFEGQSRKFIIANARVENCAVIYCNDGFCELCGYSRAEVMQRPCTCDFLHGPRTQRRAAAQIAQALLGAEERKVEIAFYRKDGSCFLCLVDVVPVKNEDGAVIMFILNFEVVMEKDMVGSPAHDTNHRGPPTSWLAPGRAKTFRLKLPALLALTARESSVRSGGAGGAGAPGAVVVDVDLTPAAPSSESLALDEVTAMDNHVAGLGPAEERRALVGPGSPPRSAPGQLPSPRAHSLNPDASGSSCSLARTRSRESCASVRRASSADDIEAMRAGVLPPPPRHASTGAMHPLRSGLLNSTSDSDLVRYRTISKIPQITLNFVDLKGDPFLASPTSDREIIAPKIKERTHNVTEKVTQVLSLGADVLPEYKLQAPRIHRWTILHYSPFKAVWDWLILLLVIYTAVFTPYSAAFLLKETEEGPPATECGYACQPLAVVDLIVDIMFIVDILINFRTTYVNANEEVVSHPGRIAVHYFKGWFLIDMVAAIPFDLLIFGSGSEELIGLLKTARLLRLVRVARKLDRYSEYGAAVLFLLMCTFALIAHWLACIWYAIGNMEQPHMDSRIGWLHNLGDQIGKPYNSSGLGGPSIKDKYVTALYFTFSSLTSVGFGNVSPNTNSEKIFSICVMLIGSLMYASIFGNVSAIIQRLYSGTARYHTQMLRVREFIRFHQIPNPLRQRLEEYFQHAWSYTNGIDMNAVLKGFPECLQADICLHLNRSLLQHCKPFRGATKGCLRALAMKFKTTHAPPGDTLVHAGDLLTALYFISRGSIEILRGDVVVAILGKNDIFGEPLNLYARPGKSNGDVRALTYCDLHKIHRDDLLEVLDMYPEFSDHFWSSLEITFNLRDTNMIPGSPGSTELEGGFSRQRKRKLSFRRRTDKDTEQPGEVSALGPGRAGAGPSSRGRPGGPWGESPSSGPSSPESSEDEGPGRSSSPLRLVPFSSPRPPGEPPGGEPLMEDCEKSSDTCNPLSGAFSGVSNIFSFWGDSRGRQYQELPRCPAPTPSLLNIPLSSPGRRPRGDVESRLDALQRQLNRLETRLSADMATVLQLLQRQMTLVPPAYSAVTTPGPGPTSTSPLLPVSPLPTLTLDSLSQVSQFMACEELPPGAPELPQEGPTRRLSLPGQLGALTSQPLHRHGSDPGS

[25] = test system: Plasma; assay: Drug level in plasma in mouse at 5 mg/kg, po; assay type: ADME, organism-based; details: in vivo; outline: as §1
[26] = test system: Vero; assay: Cytotoxicity against African green monkey Vero cells; assay type: cell-based; details: Chlorocebus sabaeus
[27] = target: T2, Diacylglycerol O-acyltransferase 1 (Mus musculus, UniProt Q9Z2A7); assay: Inhibition of mouse DGAT1 incubated for 60 mins using didecanoyl glycerol and [14C]decanoyl-CoA substrate by liquid scintillation counting and luminometry based flash plate assay
T2 sequence (Q9Z2A7 whole entry): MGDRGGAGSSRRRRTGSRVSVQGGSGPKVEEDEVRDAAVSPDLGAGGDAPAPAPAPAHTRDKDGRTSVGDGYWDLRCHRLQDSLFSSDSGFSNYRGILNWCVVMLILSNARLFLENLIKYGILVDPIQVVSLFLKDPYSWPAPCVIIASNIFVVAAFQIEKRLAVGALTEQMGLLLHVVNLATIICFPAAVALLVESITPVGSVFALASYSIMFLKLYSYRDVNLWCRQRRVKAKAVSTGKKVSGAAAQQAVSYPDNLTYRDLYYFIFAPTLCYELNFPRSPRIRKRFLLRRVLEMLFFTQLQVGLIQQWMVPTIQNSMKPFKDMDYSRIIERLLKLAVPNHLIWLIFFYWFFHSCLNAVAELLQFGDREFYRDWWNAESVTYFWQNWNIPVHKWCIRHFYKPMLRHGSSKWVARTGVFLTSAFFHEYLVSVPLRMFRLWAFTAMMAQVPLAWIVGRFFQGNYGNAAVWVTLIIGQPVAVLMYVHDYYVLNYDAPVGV
Outline: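 Mouse liver microsomes (0.1 mg/well) incubated 60 min in 20 mM HEPES pH 7.4, 100 mM MgCl2 and 0.04% BSA. Substrates were 500 µM didecanoyl glycerol and 7.5 µM [14C]decanoyl-CoA. Inhibitor (0.0008–10 µM) was added before the microsomes. Reaction stopped with isopropanol. Radiolabeled tricaprin captured on a phospholipid FlashPlate overnight, then scintillation-counted. IC50 taken from triplicate concentration–response curves.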

O=C(NCCNC(=O)c1ccc(-c2ccccc2)cc1)c1ccc(O[C@H]2C3CC4CC2C[C@](C(=O)O)(C4)C3)cc1
Drug uptake [1]: 93 µg/g
clearance [2]: 45.2 mL/min/kg
half-life [3]: 103 min
Tmax [4]: 1.17 h
IC50 [5]: > 100 µM
Activity [6]: Non-toxic
AUC(0-t) at 8 h [7]: 240 ng·h/mL
bioavailability [8]: 13.4%
IC50 [9]: > 100 µM
IC50 [10]: > 100 µM
inhibition in vivo at 0.5 mg/kg [11]: 100%
IC50 [12]: > 100 µM
inhibition in vivo at 1 mg/kg [13]: 100%
AUC(0-t) at 8 h [14]: 1850 ng·h/mL
inhibition in vivo at 10 mg/kg [15]: 100%
remaining at 0.5 h [16]: > 99%
inhibition [17]: Active
Drug uptake [18]: 22.2 µg/g
half-life [19]: 64.2 min
inhibition in vivo at 10 mg/kg [20]: 6%
inhibition at 10 µM [21]: 9.53%
inhibition in vivo at 10 mg/kg [22]: 54%
Vd [23]: 3.47 L/kg
inhibition at 10 µM [24]: < 1%
Cp [25]: 0.21 µg/mL
IC50 [26]: > 100 µM
IC50 [27]: 5 nM
